According to BindingDB's records for doi:10.1021/jm00111a027 (Merck Sharp & Dohme Research Laboratories, 1991):
pIC50: −log10 of the molar value. Residues, ends and D or L forms follow the SMILES beside them. *: point of attachment. X10 = CCCOC[C@H](CC(C)C)N*

Biological target: Gastrin-releasing peptide receptor (Mus musculus, UniProt P21729)
Assay: Compound was evaluated for mitogenic inhibition against Swiss 3T3 murine fibroblast cells.
Procedure, shortened: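 Swiss 3T3 monolayers grown to confluence, then serum-starved in serum-free DMEM for 48 h. Antagonist added together with 3 nM N-acetyl-GRP-20-27 amide and 23 nM [3H]thymidine. After a further 48 h, cells detached with trypsin/5 mM EDTA and filter-harvested; [3H]thymidine uptake measured. IC50 is the mean of at least two independent experiments.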

Gastrin-releasing peptide receptor, sequence (P21729 whole entry): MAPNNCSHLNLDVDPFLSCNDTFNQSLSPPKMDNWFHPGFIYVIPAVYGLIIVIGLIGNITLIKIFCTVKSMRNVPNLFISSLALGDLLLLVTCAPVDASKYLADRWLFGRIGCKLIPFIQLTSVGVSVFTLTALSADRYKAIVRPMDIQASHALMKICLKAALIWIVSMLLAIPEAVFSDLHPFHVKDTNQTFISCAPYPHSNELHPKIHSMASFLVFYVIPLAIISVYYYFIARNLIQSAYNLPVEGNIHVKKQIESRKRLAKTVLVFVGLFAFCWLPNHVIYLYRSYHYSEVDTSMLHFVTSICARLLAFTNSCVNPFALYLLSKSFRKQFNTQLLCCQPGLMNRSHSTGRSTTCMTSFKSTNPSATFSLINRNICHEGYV

pIC50: 7.74
Compound: CCCOC[C@H](CC(C)C)NC(=O)[C@H](Cc1c[nH]cn1)NC(=O)CNC(=O)[C@@H](NC(=O)[C@H](C)NC(=O)[C@H](Cc1c[nH]c2ccccc12)NC(=O)[C@H](Cc1c[nH]cn1)NC(C)=O)C(C)C [2-{2-[2-[2-Acetylamino-3-(3H-imidazol-4-yl)-propionylamino]-3-(1H-indol-3-yl)-propionylamino]-propionylamino}-N-{[2-(3H-imidazol-4-yl)-1-(3-methyl-1-propoxymethyl-butylcarbamoyl)-ethylcarbamoyl]-methyl}-3-methyl-butyramide] (Ac-HWAVGH-X10)
